Results taken from ChEMBL document CHEMBL5034002, “Benzoheterocyclic Oxime Carbamates Active against Mycobacterium tuberculosis: Synthesis, Structure-Activity Relationship, Metabolism, and Biology Triaging” (J Med Chem, 2021).
Converted amounts (≈) assume the structure as drawn. The source made the active and inactive calls. The calls are words filed in the database; no cut-off is given here.

Key:
[1] = test system: Mycobacterium tuberculosis; test: Antitubercular activity against Mycobacterium tuberculosis H37RvMA incubated for 14 days in GAST/FE medium by Alamar blue assay; format: functional; settings: 336 h, time 14 day
Procedure, shortened: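 Mtb H37RvMa grown in GAST/Fe medium, 14 day incubation with compound, growth read by Alamar Blue.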

CHO = test: Cytotoxicity against CHO cells; format: cell-based; settings: Cricetulus griseus
Procedure, shortened: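 Cytotoxicity measured on Chinese hamster ovary (CHO) cells.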

[2] = test system: Mycobacterium tuberculosis; test: Antitubercular activity against Mycobacterium tuberculosis H37RvMA infected in THP-1 cells assessed as intracellular bacterial growth at 10 uM measured over 6 days; format: functional, organism-based; settings: time 6.0 day
Procedure, shortened: (§1)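 THP-1 macrophages infected in vitro with Mtb H37RvMa, then treated with compound over 6 days (10 μM, or increasing concentrations up to 80 μM). Intracellular bacterial growth was compared with untreated control at day 6 post treatment by one-way ANOVA with Dunnett's test.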

[3] = Kinetic solubility of the compound in pH 6.5; format: physicochemical; settings: buffer, read-out: Kinetic_solubility
[4] = test system: Mycobacterium tuberculosis; test: Drug degradation in Mycobacterium tuberculosis H37RvMA at 0.1 uM incubated over 96 hrs by LC-MS/MS analysis; format: functional, organism-based
Procedure, shortened: (§2)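 Compound at 0.1 μM in 7H9/OADC medium was added to log-phase Mtb H37RvMa culture and sampled over 96 h, earliest at 3 h. Controls were heat-killed culture and sterile medium. Analysis by LC-MS/MS as analyte/internal standard peak area ratio, expressed as % of mean time-zero ratio. One-way ANOVA with Dunnett's test against medium control at each time point.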

[5] = test system: Mycobacterium tuberculosis; test: Antitubercular activity against Mycobacterium tuberculosis H37RvMA incubated for 14 days in 7H9/OHADC medium by Alamar blue assay; format: functional; settings: 336 h, time 14 day
Enterobacter cloacae = test: Antibacterial activity against Enterobacter cloacae; format: functional
Escherichia coli = test: Antibacterial activity against Escherichia coli ATCC 25922; format: functional
Klebsiella pneumoniae = test: Antibacterial activity against Klebsiella pneumoniae BAA-1705; format: functional; settings: ATCC BAA-1705
Acinetobacter baumannii = test: Antibacterial activity against Acinetobacter baumannii ATCC 19606; format: functional
Pseudomonas aeruginosa = test: Antibacterial activity against Pseudomonas aeruginosa ATCC 27853; format: functional
Staphylococcus aureus = test: Antibacterial activity against Staphylococcus aureus ATCC 25923; format: functional
[6] = Stability in human liver microsomes assessed as compound remaining after 30 mins; format: ADME, Microsome; settings: read-out: Stability
[7] = Stability in rat liver microsomes assessed as compound remaining after 30 mins; format: ADME, Microsome; settings: read-out: Stability
[8] = Stability in mouse liver microsomes assessed as compound remaining after 30 mins; format: ADME, Microsome; settings: read-out: Stability
[9] = Stability in human liver S9 fraction assessed as compound remaining after 40 mins; format: ADME, subcellular; settings: read-out: Stability
[10] = biological target: Voltage-gated inwardly rectifying potassium channel KCNH2 (Homo sapiens, UniProt Q12809); test: Inhibition of human ERG by Ionworks electrophysiology assay
Procedure, shortened: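 hERG inhibition measured by electrophysiology on IonWorks HT.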

[11] = test system: Mycobacterium tuberculosis; test: Drug degradation in Mycobacterium tuberculosis H37RvMA assessed as compound hydrolysis at 0.1 uM incubated over 96 hrs by LC-MS/MS analysis; format: functional, organism-based; procedure, shortened: as §2
[12] = test system: Mycobacterium tuberculosis; test: Antitubercular activity against Mycobacterium tuberculosis H37RvMA infected in THP-1 cells assessed as intracellular bacterial growth at 80 uM measured over 6 days; format: functional, organism-based; settings: time 6.0 day; procedure, shortened: as §1
[13] = test system: Mycobacterium tuberculosis; test: Antitubercular activity against Mycobacterium tuberculosis H37RvMA infected in THP-1 cells assessed as intracellular bacterial growth measured over 6 days; format: functional, organism-based; settings: dose 10-80 µM, time 6.0 day; procedure, shortened: as §1

Chain of Voltage-gated inwardly rectifying potassium channel KCNH2 (Q12809 whole entry): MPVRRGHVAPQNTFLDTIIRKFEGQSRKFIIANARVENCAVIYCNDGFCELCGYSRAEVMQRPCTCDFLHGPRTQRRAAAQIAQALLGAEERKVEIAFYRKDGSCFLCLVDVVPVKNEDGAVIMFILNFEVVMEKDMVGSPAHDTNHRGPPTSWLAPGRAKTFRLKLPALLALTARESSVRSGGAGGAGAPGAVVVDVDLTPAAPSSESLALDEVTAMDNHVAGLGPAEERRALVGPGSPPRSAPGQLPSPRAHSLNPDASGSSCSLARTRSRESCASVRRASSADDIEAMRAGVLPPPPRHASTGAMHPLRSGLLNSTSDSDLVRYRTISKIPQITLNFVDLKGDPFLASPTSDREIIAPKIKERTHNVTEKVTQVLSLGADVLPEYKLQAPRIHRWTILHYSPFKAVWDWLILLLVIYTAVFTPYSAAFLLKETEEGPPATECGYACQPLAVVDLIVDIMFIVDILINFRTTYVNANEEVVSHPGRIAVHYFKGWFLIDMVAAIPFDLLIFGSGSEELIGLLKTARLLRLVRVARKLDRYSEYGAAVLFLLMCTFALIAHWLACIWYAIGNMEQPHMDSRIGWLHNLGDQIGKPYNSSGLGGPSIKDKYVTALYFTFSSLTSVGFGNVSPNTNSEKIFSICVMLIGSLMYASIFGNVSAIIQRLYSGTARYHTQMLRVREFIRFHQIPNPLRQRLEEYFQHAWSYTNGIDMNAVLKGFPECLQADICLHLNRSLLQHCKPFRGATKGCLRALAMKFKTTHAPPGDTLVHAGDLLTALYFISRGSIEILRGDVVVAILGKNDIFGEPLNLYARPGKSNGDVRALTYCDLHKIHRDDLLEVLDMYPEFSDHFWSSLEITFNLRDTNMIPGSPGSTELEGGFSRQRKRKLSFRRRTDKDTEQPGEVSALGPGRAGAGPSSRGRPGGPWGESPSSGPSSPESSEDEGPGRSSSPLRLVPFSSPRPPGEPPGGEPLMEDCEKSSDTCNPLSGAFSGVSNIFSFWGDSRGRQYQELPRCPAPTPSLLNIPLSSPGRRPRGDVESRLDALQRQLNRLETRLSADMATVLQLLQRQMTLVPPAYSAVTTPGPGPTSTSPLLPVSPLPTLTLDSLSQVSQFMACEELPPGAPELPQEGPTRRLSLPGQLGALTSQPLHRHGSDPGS

SMILES	MIC [1] [µM]	IC50 (CHO) [µM]	further results
O/N=C(\c1ccc2ncsc2c1)c1nc2ccccc2s1	> 125	> 50	–
CN(C)C(=O)O/N=C(\C#N)c1nc2ccc([N+](=O)[O-])cc2o1	< 0.24	46.8	–
N#C/C(=N\O)c1nc2ccccc2o1	> 160	–	Activity [2]: inactive
CN(C)C(=O)O/N=C(\C#N)c1ccccc1	9.4 (≈ 2.04 µg/mL)	–	–
CN(C)C(=O)O/N=C(\C#N)c1nc2ccc(F)cc2o1	< 0.24	> 100	–
OC(O)(c1nc2ccccc2s1)C(F)(F)F	> 50	–	solubility kinetic [3]: 184 µM (≈ 45.9 µg/mL)
Cc1ccc2nc(/C(C#N)=N/OC(=O)N(C)C)oc2c1	< 0.16	> 100	Activity [2]: inactive
CN(C)C(=O)O/N=C(\C#N)c1nc2ccccc2o1	0.3 (≈ 0.0775 µg/mL)	> 100	Drug degradation [4]: Unstable; Activity [2]: inactive; solubility kinetic [3]: 18 µM (≈ 4.65 µg/mL); MIC [5]: 0.6 µM (≈ 0.155 µg/mL); MIC (Enterobacter cloacae): > 125 µM; MIC (Escherichia coli): > 125 µM; MIC (Klebsiella pneumoniae): > 125 µM; MIC (Acinetobacter baumannii): > 125 µM; MIC (Pseudomonas aeruginosa): > 125 µM; MIC (Staphylococcus aureus): > 125 µM; remaining at 0.5 h [6]: > 99%; remaining at 0.5 h [7]: 98%; remaining at 0.5 h [8]: > 99%; remaining at 40 min [9]: 60%; IC50 [10]: > 33 µM
CO/N=C(\C#N)c1nc2ccccc2s1	160 (≈ 34.8 µg/mL)	–	–
CCOC(=O)CO/N=C(\C#N)c1nc2ccccc2s1	> 160	–	–
Cc1ccc2nc(/C(C#N)=N/OS(=O)(=O)N(C)C)oc2c1	5 (≈ 1.54 µg/mL)	–	–
NNC(=O)c1ccncc1 [ISONIAZID]	0.14 (≈ 0.0192 µg/mL)	–	–
Cc1cnc(/C(=N\O)c2nc3ccccc3s2)s1	3.13 (≈ 0.862 µg/mL)	29	–
C/C(=N\O)c1nc2ccccc2s1	> 125	> 100	–
CN(C)C(=O)O/N=C(\C#N)c1nc2ccc(Br)cc2o1	< 0.24	> 100	–
N#C/C(=N\O)c1ccccn1	> 50	–	solubility kinetic [3]: 202 µM (≈ 29.7 µg/mL)
CN(C)C(=O)O/N=C(\C#N)c1ccccn1	9.4 (≈ 2.05 µg/mL)	–	solubility kinetic [3]: 175 µM (≈ 38.2 µg/mL)
N#C/C(=N\O)c1nc2ccccc2s1	> 160	> 100	–
Cc1nnc(/C(=N\O)c2nc3ccccc3s2)s1	2.5 (≈ 0.691 µg/mL)	38	–
Cc1nnc(/C(=N\O)c2nc3ccccc3s2)o1	160 (≈ 41.6 µg/mL)	–	–
O/N=C(\c1ccccc1)c1nc2ccccc2s1	> 50	> 100	–
N#C/C(=N\[O-])c1ccccc1.[Na+]	> 50	–	solubility kinetic [3]: 56 µM
O/N=C(\c1cnccn1)c1nc2ccccc2s1	3.6 (≈ 0.923 µg/mL)	11.7	–
CN(C)C(=O)O/N=C(\C#N)c1nc2ccccc2s1	< 0.16	> 100	–
N#C/C(=N\OCc1cccnc1)c1nc2ccccc2s1	> 160	–	–
CCCO/N=C(\C#N)c1nc2ccccc2s1	> 160	–	–
CN(C)C(=O)O/N=C(\C#N)c1nc2cc(F)ccc2o1	< 0.24	–	–
Cc1cccc2oc(/C(C#N)=N/OC(=O)N(C)C)nc12	< 0.24	> 100	–

SMILES	MIC [1] [µM]	IC50 (CHO) [µM]	further results
O/N=C(/c1nc2ccccc2s1)C(F)(F)F	37 (≈ 9.11 µg/mL)	–	–
O/N=C(/c1nc2ccccc2s1)C1CCCCC1	> 125	51.6	–
CON=C(c1nc2ccccc2s1)c1nc2ccccc2s1	> 125	> 50	–
ON=C(c1nc2ccccc2s1)c1nc2ccccc2s1	0.8 (≈ 0.249 µg/mL)	> 100	–
O/N=C/c1nc2ccccc2s1	> 160	–	–
Cc1nc(/C(=N\O)c2nc3ccccc3s2)no1	> 160	–	–
Cc1ccc2nc(/C(C#N)=N/O)oc2c1	> 160	> 100	Drug degradation [4]: Unstable; Activity [2]: inactive
O/N=C(\c1cnco1)c1nc2ccccc2s1	50 (≈ 12.3 µg/mL)	> 100	–
CN(C)C(=O)O/N=C(\C#N)c1nc2ccccc2[nH]1	9.4 (≈ 2.42 µg/mL)	–	solubility kinetic [3]: 29 µM (≈ 7.46 µg/mL)
CN(C)C(=O)CO/N=C(\C#N)c1nc2ccccc2s1	> 160	–	–
[O-][n+]1onc(-c2nc3ccccc3s2)c1-c1nc2ccccc2s1	> 50	–	solubility kinetic [3]: < 5 µM
CN(C)C(=O)O/N=C(\C#N)c1nc2ccc(Cl)cc2o1	< 0.24	> 100	Drug degradation [11]: Unstable; Activity [2]: inactive; Activity [12]: Active; Activity [13]: Dose-Dependent Effect
Nc1nonc1-c1nc2ccccc2s1	> 50	–	solubility kinetic [3]: 5 µM (≈ 1.09 µg/mL)
N#C/C(=N\OCc1ccccc1)c1nc2ccccc2s1	20 (≈ 5.87 µg/mL)	–	–
CN(C)S(=O)(=O)O/N=C(\C#N)c1nc2ccccc2s1	0.3 (≈ 0.0931 µg/mL)	91.3	–
CN(C)C(=O)O/N=C(\C#N)c1nc2ccc(C(F)(F)F)cc2o1	< 0.24	46.3	–
O/N=C(/c1nc2ccccc2s1)C1CCCC1	> 125	83.5	–
O/N=C(\c1nnc(C(F)(F)F)s1)c1nc2ccccc2s1	0.78 (≈ 0.258 µg/mL)	15.6	solubility kinetic [3]: 67 µM (≈ 22.1 µg/mL); MIC [5]: 1.2 µM (≈ 0.396 µg/mL); MIC (Enterobacter cloacae): > 125 µM; MIC (Escherichia coli): > 125 µM; MIC (Klebsiella pneumoniae): > 125 µM; MIC (Acinetobacter baumannii): > 125 µM; MIC (Pseudomonas aeruginosa): > 125 µM; MIC (Staphylococcus aureus): > 125 µM; remaining at 0.5 h [6]: > 99%; remaining at 0.5 h [7]: 86%; remaining at 0.5 h [8]: 71%
CS(=O)(=O)O/N=C(\C#N)c1nc2ccccc2s1	0.5 (≈ 0.141 µg/mL)	–	–
CC(=O)Nc1ccc2nc(/C(C#N)=N/OC(=O)N(C)C)oc2c1	5.2 (≈ 1.64 µg/mL)	> 100	–
N#C/C(=N\OCc1ccccn1)c1nc2ccccc2s1	> 160	–	–
N#C/C(=N\OCc1ccncc1)c1nc2ccccc2s1	20 (≈ 5.89 µg/mL)	–	–
Cc1ccc2oc(/C(C#N)=N/OC(=O)N(C)C)nc2c1	< 0.24	> 100	–
CN(C)C(=O)O/N=C(\C#N)c1nc2cc(Cl)ccc2o1	< 0.24	> 100	–
CO[C@H]1/C=C/O[C@@]2(C)Oc3c(C)c(O)c4c(O)c(c(/C=N/N5CCN(C)CC5)c(O)c4c3C2=O)NC(=O)/C(C)=C\C=C\[C@H](C)[C@H](O)[C@@H](C)[C@@H](O)[C@@H](C)[C@H](OC(C)=O)[C@@H]1C [RIFAMPIN]	0.009 (≈ 0.00741 µg/mL)	–	–
COC(=O)c1ccc2nc(/C(C#N)=N/OC(=O)N(C)C)oc2c1	< 0.24	7.05	–
CN(C)C(=O)O/N=C(\C#N)c1nc2cc(Br)ccc2o1	< 0.24	–	–
